Tests used:
[1] = Food effect study: plasma pharmacokinetics; type: in vivo, human; conditions: for AUC (0 to infinity), geometric mean / AUC (0 to infinity), mean ± SD / C max, geometric mean / C max, mean ± SD / t 1/2z, geometric mean / t 1/2z, mean ± SD / t lag, median / t max, median: 200 mg single dose
[2] = MAD study: plasma and urine pharmacokinetics; type: in vivo, human
How it was run: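 Healthy males got oral doses for 14 days: 100 mg once daily fasted, or 100, 200 or 300 mg twice daily fed. Plasma was drawn pre-dose and […] on Day 1, pre-dose and at 3 h on Days 4, 7 and 12, and up to 120 h after the final Day 14 morning dose. Urine was collected over 24 h at steady state. LC–MS/MS, LLOQ 2 ng/mL; non-compartmental analysis.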

[3] = MAD 24-hour urine Day 13, 100 mg BID fed
[4] = MAD 24-hour urine Day 13, 100 mg QD fasted
[5] = MAD 24-hour urine Day 13, 200 mg BID fed
[6] = MAD 24-hour urine Day 13, 300 mg BID fed
[7] = MAD Day 1 first dose, 100 mg BID fed
[8] = MAD Day 1 first dose, 100 mg QD fasted
[9] = MAD Day 1 first dose, 100 mg QD fasted, calculated by extrapolation
[10] = MAD Day 1 first dose, 200 mg BID fed
[11] = MAD Day 1 first dose, 300 mg BID fed

- AUC higher in the fed state than in the fasted state ([1]; 200 mg): 18%
- AUClast higher in the fed state than in the fasted state ([1]; 200 mg): 16%
- C max higher in the fed state than in the fasted state ([1]; 200 mg): 14%
- delay of maximum plasma concentrations, fed compared to fasted ([1]; 200 mg): 1 h
- AUC (0 to infinity), geometric mean ([1]; fasted): (2,010) [26] ng·h/mL
- AUC (0 to infinity), mean ± SD ([1]; fasted): 2,060 ± 539 ng·h/mL
- C max, geometric mean ([1]; fasted): (119) [32] ng/mL
- C max, mean ± SD ([1]; fasted): 123 ± 39.5 ng/mL
- t 1/2z, geometric mean ([1]; fasted): (21.9) [23] h
- t 1/2z, mean ± SD ([1]; fasted): 22.5 ± 5.23 h
- t lag, median ([1]; fasted): 0.00 h
- t max, median ([1]; fasted): 3.00 h
- AUC (0 to infinity), geometric mean ([1]; fed): (2,340) [33] ng·h/mL
- AUC (0 to infinity), mean ± SD ([1]; fed): 2,430 ± 815 ng·h/mL
- C max, geometric mean ([1]; fed): (132) [35] ng/mL
- C max, mean ± SD ([1]; fed): 138 ± 48.1 ng/mL
- t 1/2z, geometric mean ([1]; fed): (27.3) [18] h
- t 1/2z, mean ± SD ([1]; fed): 27.6 ± 4.84 h
- t lag, median ([1]; fed): 0.00 h
- t max, median ([1]; fed): 4.00 h
- AUC geometric mean ratio, point estimate ([1]; 200 mg, fed vs. fasted): 1.18
- AUClast geometric mean ratio, point estimate ([1]; 200 mg, fed vs. fasted): 1.16
- C max geometric mean ratio, point estimate ([1]; 200 mg, fed vs. fasted): 1.14
- effect of food on the PK characteristics ([1]; high-fat meal): no relevant effects
- time to steady state (90% CI) ([2]; BID dosing, fed): 5.45 (5.36–5.92) days
- Fe0-24 (fraction of dose excreted unchanged in urine), mean ± SD [2, 3]: 9.41 ± 4.66%
- Fe0-24, geometric mean [2, 3]: (8.18) [50] %
- Fe0-24 (fraction of dose excreted unchanged in urine), mean ± SD [2, 4]: 9.07 ± 1.85%
- Fe0-24, geometric mean [2, 4]: (8.91) [20] %
- Fe0-24 (fraction of dose excreted unchanged in urine), mean ± SD [2, 5]: 11.9 ± 3.54%
- Fe0-24, geometric mean [2, 5]: (11.4) [30] %
- Fe0-24 (fraction of dose excreted unchanged in urine), mean ± SD [2, 6]: 15.6 ± 4.40%
- Fe0-24, geometric mean [2, 6]: (15.0) [28] %
- AUC0-12, geometric mean [2, 7]: (324) [53] ng·h/mL
- AUC0-12, mean ± SD [2, 7]: 364 ± 194 ng·h/mL
- C av, geometric mean [2, 7]: (27.0) [53] ng/mL
- C av, mean ± SD [2, 7]: 30.4 ± 16.2 ng/mL
- C max, geometric mean [2, 7]: (38.1) [50] ng/mL
- C max, mean ± SD [2, 7]: 42.6 ± 21.2 ng/mL
- t max, median (min, max) [2, 7]: 6.00 (2.00, 8.00) h
- AUC0-12, geometric mean [2, 8]: (527) [35] ng·h/mL
- AUC0-12, mean ± SD [2, 8]: 559 ± 194 ng·h/mL
- C av, geometric mean [2, 8]: (28.1) [32] ng/mL
- C av, mean ± SD [2, 8]: 29.5 ± 9.33 ng/mL
- C max, geometric mean [2, 8]: (83.1) [38] ng/mL
- C max, mean ± SD [2, 8]: 88.6 ± 34.0 ng/mL
- t max, median (min, max) [2, 8]: 3.00 (3.00, 3.00) h
- AUC0-24, geometric mean [2, 9]: 674 ng·h/mL
- AUC0-24, mean ± SD [2, 9]: 708 ± 224 ng·h/mL
- AUC0-12, geometric mean [2, 10]: (1,080) [31] ng·h/mL
- AUC0-12, mean ± SD [2, 10]: 1,130 ± 354 ng·h/mL
- C av, geometric mean [2, 10]: (90.3) [31] ng/mL
- C av, mean ± SD [2, 10]: 94.5 ± 29.5 ng/mL
- C max, geometric mean [2, 10]: (132) [32] ng/mL
- C max, mean ± SD [2, 10]: 139 ± 43.9 ng/mL
- t max, median (min, max) [2, 10]: 5.00 (2.00, 6.00) h
- AUC0-12, geometric mean [2, 11]: (2,180) [32] ng·h/mL
- AUC0-12, mean ± SD [2, 11]: 2,280 ± 725 ng·h/mL
- C av, geometric mean [2, 11]: (182) [32] ng/mL
- C av, mean ± SD [2, 11]: 190 ± 60.4 ng/mL
- C max, geometric mean [2, 11]: (268) [31] ng/mL
- C max, mean ± SD [2, 11]: 278 ± 85.4 ng/mL
- t max, median (min, max) [2, 11]: 4.00 (3.00, 6.00) h
- AUC0-tau, geometric mean ([2]; MAD Day 14, 100 mg BID fed): (1,690) [48] ng·h/mL
- AUC0-tau, mean ± SD ([2]; MAD Day 14, 100 mg BID fed): 1,860 ± 892 ng·h/mL
- C av, geometric mean ([2]; MAD Day 14, 100 mg BID fed): (141) [48] ng/mL
- C av, mean ± SD ([2]; MAD Day 14, 100 mg BID fed): 155 ± 74.4 ng/mL
- C max, geometric mean ([2]; MAD Day 14, 100 mg BID fed): (173) [46] ng/mL
- C max, mean ± SD ([2]; MAD Day 14, 100 mg BID fed): 189 ± 86.3 ng/mL
- C trough, geometric mean ([2]; MAD Day 14, 100 mg BID fed): (122) [52] ng/mL
- C trough, mean ± SD ([2]; MAD Day 14, 100 mg BID fed): 136 ± 70.8 ng/mL
- CLss/F, geometric mean ([2]; MAD Day 14, 100 mg BID fed): (59.1) [44] L/h
- CLss/F, mean ± SD ([2]; MAD Day 14, 100 mg BID fed): 64.6 ± 28.2 L/h
- FLrel (relative fluctuation), geometric mean ([2]; MAD Day 14, 100 mg BID fed): (46.1) [20] %
- R ac (accumulation ratio), mean ± SD ([2]; MAD Day 14, 100 mg BID fed): 5.46 ± 0.951
- R ac Cmax (accumulation ratio based on C max), mean ± SD ([2]; MAD Day 14, 100 mg BID fed): 4.77 ± 0.730
Structure (SMILES): CN1C(=O)c2cccc(OC(F)F)c2[C@H]2C[C@@H]1c1nc3ccc(-c4cnc(C5(N)CCC5)nc4)cc3n12 [Balinatunfib]

— article PMC12166256 (Clinical Pharmacology and Therapeutics, 2025)
